Source: ChEMBL document CHEMBL2150985, “Synthesis and antioxidant activity of 1,3,4-oxadiazole tagged thieno[2,3-d]pyrimidine derivatives” (Eur J Med Chem, 2012)
Converted amounts (≈) assume the structure as drawn.

Legend:
Format in all cases: functional
[1] = system: Radical scavenging activity; assay: Antioxidant activity assessed as inhibition of DPPH free radical production at 75 ug/mL after 30 mins by spectrophotometric analysis relative to control
Method in brief: (§1)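 Test compound in methanol added to 0.004% (w/v) methanolic DPPH at a 1:4 volume ratio. Incubated 30 min at room temperature. Absorbance read against blank at 517 nm.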

[2] = system: Radical scavenging activity; assay: Antioxidant activity assessed as inhibition of DPPH free radical production at 50 ug/mL after 30 mins by spectrophotometric analysis relative to control; method in brief: as §1
[3] = system: Radical scavenging activity; assay: Antioxidant activity assessed as inhibition of DPPH free radical production after 30 mins by spectrophotometric analysis; method in brief: as §1
[4] = Antioxidant activity assessed as inhibition of nitric oxide free radical production at 25 ug/mL after 150 mins by Griess method relative to control
Method in brief: (§2)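 NO generated from sodium nitroprusside (10 mM) in 0.2 M phosphate buffered saline, pH 7.4, with compound at […]. Incubated 150 min at 25 °C. An aliquot was mixed 1:1 with Griess reagent (1% sulfanilamide, 2% H3PO4, 0.1% naphthylethylenediamine dihydrochloride).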

[5] = Antioxidant activity assessed as inhibition of H2O2 radical scavenging activity at 50 ug/mL by spectrophotometric analysis relative to control
Method in brief: (§3)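 H2O2 (40 mM) prepared in phosphate buffer, pH 7.4. Compounds at […] in phosphate buffer were added to the H2O2 solution. Absorbance of the mixture was read at 230 nm, and percent H2O2 scavenging was calculated.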

[6] = system: Radical scavenging activity; assay: Antioxidant activity assessed as inhibition of DPPH free radical production at 100 ug/mL after 30 mins by spectrophotometric analysis relative to control; method in brief: as §1
[7] = Antioxidant activity assessed as inhibition of nitric oxide free radical production after 150 mins by Griess method; method in brief: as §2
[8] = Antioxidant activity assessed as inhibition of H2O2 radical scavenging activity at 25 ug/mL by spectrophotometric analysis relative to control; method in brief: as §3
[9] = Antioxidant activity assessed as inhibition of H2O2 radical scavenging activity at 75 ug/mL by spectrophotometric analysis relative to control; method in brief: as §3
[10] = Antioxidant activity assessed as inhibition of nitric oxide free radical production at 75 ug/mL after 150 mins by Griess method relative to control; method in brief: as §2
[11] = system: Radical scavenging activity; assay: Antioxidant activity assessed as inhibition of DPPH free radical production at 25 ug/mL after 30 mins by spectrophotometric analysis relative to control; method in brief: as §1
[12] = Antioxidant activity assessed as inhibition of nitric oxide free radical production at 100 ug/mL after 150 mins by Griess method relative to control; method in brief: as §2
[13] = Antioxidant activity assessed as inhibition of H2O2 radical scavenging activity at 100 ug/mL by spectrophotometric analysis relative to control; method in brief: as §3
[14] = Antioxidant activity assessed as inhibition of H2O2 radical scavenging activity by spectrophotometric analysis; method in brief: as §3
[15] = Antioxidant activity assessed as inhibition of nitric oxide free radical production at 50 ug/mL after 150 mins by Griess method relative to control; method in brief: as §2

IC50 [3] [µg/mL]	IC50 [7] [µg/mL]	IC50 [14] [µg/mL]	Structure (SMILES)	inhibition [1] [%]	inhibition [2] [%]	inhibition [4] [%]	inhibition [5] [%]	inhibition [6] [%]	inhibition [8] [%]	inhibition [9] [%]	inhibition [10] [%]	inhibition [11] [%]	inhibition [12] [%]	inhibition [13] [%]	inhibition [15] [%]
18.25 (≈ 41.7 µM)	17.14 (≈ 39.1 µM)	20.74 (≈ 47.4 µM)	Cc1c(-c2nnc(-c3ccccc3)o2)sc2ncnc(Nc3ccc(F)c(Cl)c3)c12	74.9	72.8	72.9	63.5	79.2	60.3	67.8	78.2	68.5	82.4	70.9	74.1
17.7 (≈ 40.4 µM)	17.39 (≈ 39.7 µM)	19.49 (≈ 44.5 µM)	Cc1c(-c2nnc(-c3ccc(Cl)cc3)o2)sc2ncnc(Nc3ccc(F)cc3)c12	77.8	74.2	71.8	67.4	81.9	64.1	69.8	79.7	70.6	83.6	72.6	76.3
19.57 (≈ 41.4 µM)	19.41 (≈ 41.1 µM)	20.18 (≈ 42.7 µM)	Cc1c(-c2nnc(-c3ccc(Cl)cc3)o2)sc2ncnc(Nc3ccc(F)c(Cl)c3)c12	71.5	67.9	64.4	64.5	76.6	61.9	68.2	74.7	63.9	79.5	71.9	69.2
18.03 (≈ 42.9 µM)	17.54 (≈ 41.8 µM)	20.47 (≈ 48.8 µM)	Cc1c(-c2nnc(-c3ccccc3)o2)sc2ncnc(Nc3ccc(Cl)cc3)c12	76.8	71.6	71.3	63.8	81.3	61.1	68.2	77.1	69.3	82.9	71.6	74.8
25.69 (≈ 53.2 µM)	23.3 (≈ 48.3 µM)	27.76 (≈ 57.5 µM)	Cc1c(-c2nnc(-c3ccc([N+](=O)[O-])cc3)o2)sc2ncnc(Nc3ccc(F)c(Cl)c3)c12	56.6	52.9	53.6	47.4	61.9	45	50.4	60	48.6	64.3	53.6	56.5
15.11 (≈ 85.8 µM)	14.75 (≈ 83.7 µM)	16.35 (≈ 92.8 µM)	O=C1O[C@H]([C@@H](O)CO)C(O)=C1O [ASCORBIC ACID]	85.5	83.5	84.7	78.6	87.2	76.4	82.4	88.3	82.7	90.4	86.6	86
23.7 (≈ 51 µM)	20.49 (≈ 44.1 µM)	24.33 (≈ 52.3 µM)	Cc1c(-c2nnc(-c3ccc([N+](=O)[O-])cc3)o2)sc2ncnc(Nc3ccc(Cl)cc3)c12	61.4	58.2	61	54	67.8	51.4	58.1	67.6	52.7	72.4	63.7	63.5
19.34 (≈ 41.5 µM)	19.66 (≈ 42.2 µM)	22.98 (≈ 49.3 µM)	Cc1c(-c2nnc(-c3ccc([N+](=O)[O-])cc3)o2)sc2ncnc(Nc3ccc(F)cc3F)c12	73.9	69.5	63.6	58.1	77.8	54.4	62.8	76.2	64.6	79	66.2	71.4
20.92 (≈ 46.7 µM)	20.14 (≈ 44.9 µM)	23.54 (≈ 52.5 µM)	Cc1c(-c2nnc(-c3ccc([N+](=O)[O-])cc3)o2)sc2ncnc(Nc3ccc(F)cc3)c12	68.9	64.5	62	56.6	72.2	53.1	60	70.9	59.7	73.9	64.2	66.8
16.35 (≈ 35.9 µM)	15.98 (≈ 35.1 µM)	18.26 (≈ 40.1 µM)	Cc1c(-c2nnc(-c3ccc(Cl)cc3)o2)sc2ncnc(Nc3ccc(F)cc3F)c12	83.3	79.7	78.2	71.7	85.8	68.4	74.5	84.6	76.4	86.2	79.7	83.3
16.91 (≈ 40.1 µM)	16.61 (≈ 39.4 µM)	19.57 (≈ 46.4 µM)	Cc1c(-c2nnc(-c3ccccc3)o2)sc2ncnc(Nc3ccc(F)cc3F)c12	79.6	77.4	75.2	65.5	83.8	63.9	69	82.6	73.9	85.4	72.5	79.5
17.25 (≈ 42.8 µM)	17.1 (≈ 42.4 µM)	18.85 (≈ 46.7 µM)	Cc1c(-c2nnc(-c3ccccc3)o2)sc2ncnc(Nc3ccc(F)cc3)c12	78.4	75.8	73.1	69.5	83.1	66.3	71.7	82.4	72.5	84.9	74.2	78.1
19.31 (≈ 42.5 µM)	18.27 (≈ 40.2 µM)	21.22 (≈ 46.7 µM)	Cc1c(-c2nnc(-c3ccc(Cl)cc3)o2)sc2ncnc(Nc3ccc(Cl)cc3)c12	73.8	68.4	68.4	62.3	77.5	58.3	65.7	74.2	64.7	79.4	69.8	70.6
